For 98 molecules, inhibition results are on record in PubChem BioAssay AID465 (The Scripps Research Institute Molecular Screening Center, 2006).

About 130 (0.21%) of roughly 62,000 compounds were called active. The sample holds actives, similar compounds and a random draw of the others, so the mix is not that of the screen. Values without a mark were called inactive.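 The calls were made as follows: active = inhibition above the mean of all tested compounds plus 3 SD (cut at about 40% in these data); inactive = the rest.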

Usually inhibition stands for the relative decrease from the control value, in per cent.

The assay can be described thus: lowered NF-kB luciferase signal in HEK293 cells – cell-based, HEK-293 luciferase reporter, PMA/ionomycin, luminescence, antigen receptor NF-kB inhibitor project, primary screen (AID 465).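 Also: 0% = stimulated DMSO wells and 100% = 10 µM reference inhibitor 5653914.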 As to conditions: HEK-293 NF-kB luciferase reporter, at 3 µM, hits give high values. The essentials:
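Signal: luciferase luminescence; Material: HEK-293 cells with stable firefly luciferase reporter driven by four HIV NF-kB elements; Probe or stimulus: PMA with ionomycin; Replication: tested once; Times: 1 h compound pretreatment, then 16 h stimulation at 37 °C, 5% CO2; Benchmarks: DMSO and 10 µM reference inhibitor; Evaluation: per-plate % inhibition versus controls.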
(In a reporter assay the amount or activity of a reporter protein is the signal.)
Regarding `CCN1C(=O)C(C(=O)NC(C)c2ccccc2)C2CC1(C)Oc1ccccc12` (stereo not drawn), the inhibition was 14.7%. Under `Cc1ccc2nc(S(=O)(=O)O)[nH]c2c1` stands 13.2%.

`O=P(c1cccs1)(c1cccs1)c1cccs1`: the inhibition was 22.9%. For `O=C(Cc1cccs1)N1CCCC(c2nc(-c3ccc(S(=O)(=O)N4CCCC4)cc3)no2)C1` (stereo not drawn), the inhibition is 6.1%. Under `COc1ccc2c(c1)CCc1c(C(=O)Nc3c(C)n(C)n(-c4ccccc4)c3=O)noc1-2` stands 23.3%. Under `O=C(CCn1c(=O)oc2ccccc21)Nc1ccon1` stands 6.5%. For the molecule `Cc1ccc(-c2noc(CCC(=O)Nc3ccccc3N3CCN(C)CC3)n2)cc1`, the inhibition is -2%. As for `Cc1nnc(SCC(=O)N(C(C)C)C(C)C)nc1C`, the figure is 6.1%. Under `O=C(NCCN1CCOCC1)[C@H](Cc1ccccc1)N1C(=O)c2ccccc2C1=O` stands 3.6%; under `COc1cc(OC)cc(C(=O)Nc2ncc3c(n2)CC(C)(C)CC3=O)c1`, 18.8%.

Turning to `Cc1nc2ccc(S(=O)(=O)NCC(=O)O)cc2s1`, the inhibition is -0.6%. Under `O=C(c1ccc2c(c1)OCCO2)C1CCN(S(=O)(=O)c2cccc(F)c2)CC1` stands 6.7%; under `CCOC(=O)c1c(C)[nH]c(C(=O)NCc2ccccc2OC)c1C`, -10.8%; under `CCn1nnc(NC(=O)c2c(OC)cccc2OC)n1`, 10.1%. Under `COC(=O)[C@H](C)NC(=O)Nc1ccc(OC(F)(F)F)cc1` stands 11.6%; under `O=C(Nc1c(C(=O)N2CCCCC2)cnn1-c1ccccc1)c1ccco1`, -3.8%; under `Cc1nc2c(-c3ccc(F)cc3)c(C)nn2c(C)c1CCC(=O)N1CCN(c2ccccn2)CC1`, 0.2%. Under `Cc1ccc(-c2cc(C(F)(F)F)n3nc(C(=O)N4CCCC4)cc3n2)cc1` stands 13.3%; under `O=C(CCC(=O)N1CCN(S(=O)(=O)c2ccccc2)CC1)NC1CCCc2ccccc21` (stereo not drawn), 15.4%; under `Cc1ccc(C(=O)Nc2nnc(-c3ccncc3)s2)o1`, 7.3%.

As to `Cc1cccc(-n2c(N)c(C(=O)N3CCN(C)CC3)sc2=S)c1`, the inhibition was 8.2%.

For the molecule `CCc1cc(=O)oc2cc(OCC(=O)N3CCCc4ccccc43)ccc12`, the inhibition is 12.9%. As for `CCCS(=O)(=O)C(=C1Nc2ccccc2N1)S(=O)(=O)CCC`, the figure is 3.3%; as for `CC(=O)Nc1cc(C(=O)O)ccc1S(=O)(=O)c1ccc(Cl)cc1`, 15%; as for `CNC(=O)CSc1nnc(CCc2ccccc2)n1-c1ccccc1`, 11.6%. Under `O=C(O)c1cccc2c1C(=O)N(C1CCCCC1)C2` stands 8.4%; under `O=C(NC(=O)c1ccc(Cl)c(Cl)c1)OC1CCS(=O)(=O)C1` (stereo not drawn), 21.6%; under `Cc1ccnc(N2CCN(C(=O)CSc3nc4ccccc4nc3N3CCCCC3)CC2)c1`, 5.5%. `CCNC(=O)CCc1nc(-c2ccc(C(C)(C)C)cc2)no1`: the inhibition was 79.1% (active). `O=C(O)CCCC(=O)Nc1ccccc1-n1ccnc1`: the inhibition is -1.2%.

Turning to `Cc1noc(/C=C/N(C)C)c1S(=O)(=O)N1CCCC(C(=O)NCc2ccco2)C1` (stereo not drawn), the inhibition is 5%. As for `O=S(=O)(NCc1cccnc1)c1ccc(Br)s1`, the figure is 10.6%; as for `CCOC(=O)CNC(=O)c1nn(-c2cccc(OC)c2)c(=O)c2ccccc12`, 5.1%. As for `COc1cccc2c(C)c(C(=O)O)[nH]c12`, the figure is 48.7% (active). As for `Cc1ccc(C)n1-c1ccncc1`, the figure is 4.5%; as for `COc1ccc(C(=O)Nc2ccc3c(c2)OCO3)cc1OC`, -6.2%.

Take `Cc1cc(C)cc(OCc2nnc(SCC(=O)OC3CCCCC3)o2)c1`: the inhibition is 17.6%.

With `CC(Sc1nncn1C)C(=O)Nc1ccccc1-c1ccccc1` (stereo not drawn), the inhibition was 14.4%.

As to `CCOc1ncccc1C(=O)OCc1cn2cc(Cl)ccc2n1`, the inhibition was 7.4%.

In the case of `O=C(O)CCC(=O)Nc1ccc(N2CCOCC2)cc1`, the inhibition is 7.6%. Under `CCOC(=O)CSc1nncc2ccc(OC)c(OC)c12` stands 2%. As for `O=C(O)C1CCCN1S(=O)(=O)c1ccc2c(c1)CCC2` (stereo not drawn), the inhibition was 15.4%. Under `C=CCc1cccc2cc(C(=O)N3CCN(C(=O)OCC)CC3)c(=O)oc12` stands -6.7%; under `Cc1nn(-c2ccccc2)c(C)c1C(=O)OCC(=O)NC(=O)NC1CCCCC1`, 8.4%. With `Cc1csc(NC(=O)C2CCCN2C(=O)OCC(C)C)n1` (stereo not drawn), the inhibition was 3.7%.

On to `Cc1cc(C)c(NC(=O)CS(=O)CC(=O)Nc2cccnc2)c(C)c1` (stereo not drawn), for which the inhibition is 18.1%. As for `Nc1ccc(SCCN2C(=O)c3ccccc3C2=O)cc1`, the figure is 6.7%; as for `Fc1ccc(Cn2nnnc2C(c2cccs2)N2CCCCCC2)cc1` (stereo not drawn), 9.2%. As for `C=CCC(NCCCO)c1cccc(OC)c1OC` (stereo not drawn), the figure is 7.1%; as for `CCOCCc1c(O)nc(SCC(=O)NCc2ccco2)[nH]c1=O`, 2.4%; as for `CC1CCCCC1NC(=O)CCS(=O)(=O)c1cccc2nonc12` (stereo not drawn), 10.9%.

`COc1cccc(NC(=O)Cn2cnc3sc(C)c(S(=O)(=O)N4CCN(C)CC4)c3c2=O)c1`: the inhibition was 11.9%. Under `Cn1nnnc1SCC(=O)N1CCN(Cc2ccccc2)CC1` stands 10.7%; under `CCCOC(=O)Cc1c(O)c2ccccc2[nH]c1=O`, 6.5%; under `N#CCCn1cnc2ccccc21`, 13.5%. Under `CCCn1c(SCC(=O)Nc2cccc(C(=O)OCC)c2)nnc1-c1ccoc1C` stands -4.2%; under `CCCCNc1nc2ccccc2nc1NS(=O)(=O)c1cccs1`, 3.3%. As for `Cc1ccc(OS(=O)Nc2cccc3nccnc23)cc1` (stereo not drawn), the figure is 8.8%; as for `CCOC(=O)c1cccc(NC(=O)C2CCCN(S(=O)(=O)c3cnc[nH]3)C2)c1` (stereo not drawn), 11.6%.

For the molecule `CCC1Oc2ccc(Cl)cc2N(CC(=O)O)C1=O` (stereo not drawn), the inhibition is 10.2%.

For the molecule `COc1ccc(-c2nnn(CC(=O)N(CCO)C(C(=O)NC3CCCC3)c3ccc(F)cc3)n2)cc1` (stereo not drawn), the inhibition is 24%. As for `COC(=O)c1ccc2c(=O)n(CC3CCCO3)c(=S)[nH]c2c1` (stereo not drawn), the figure is 12.2%; as for `Cc1ccnc(N2CCC(C(=O)NC3CCCCCC3)CC2)n1`, 11.5%. As for `O=C(CSc1ncccn1)NC(=O)NCc1ccccc1`, the figure is 13.2%; as for `O=C(c1ccco1)N1CCN(C(=O)c2ccc(COc3ccc(F)cc3)o2)CC1`, 7%; as for `Cc1cc(C(=O)OCC(=O)NCc2ccco2)c(C)n1-c1ccccc1`, 41.7% (active).

In the case of `CCOC(=O)N1CCC(NC(=O)Cn2cc3c(n2)CCCCC3)CC1`, the inhibition is 17.8%. As for `O=C(NCc1ccco1)C1CCCN(S(=O)(=O)c2cccc3nonc23)C1` (stereo not drawn), the figure is 0.7%; as for `COc1ccc(C)cc1NC(=O)c1[nH]c(C)c(C(C)=O)c1C`, 8.7%; as for `CCOC(=O)N1CCN(C(=O)CN(c2ccc(C)c(C)c2)S(=O)(=O)c2ccccc2)CC1`, 10.2%.

Consider `CNC(=O)CN1C(=O)c2ccccc2S1(=O)=O`, for which the inhibition was 16.9%.

For the molecule `O=C(NCc1ccco1)c1cc2sccc2n1Cc1ccc(F)cc1`, the inhibition is 19.8%.

Turning to `O=P(O)(CN1CCCCC1)CN1CCCCC1`, the inhibition is 4.4%.

For `Cc1ccc(NC(=O)CCNS(=O)(=O)c2ccc3c(c2)oc(=O)n3C)cc1C`, the inhibition is 13.6%. Consider `O=c1ccc2cc(S(=O)(=O)N3CCN(c4ccccc4)CC3)ccc2o1`, for which the inhibition was 10.7%.

As to `CCn1cc(C(=O)NC2CCCCCC2)c(=O)c2cc(S(=O)(=O)N3CCCCC3)ccc21`, the inhibition was 20.8%. As for `CCC(C)(C)n1nnnc1C(c1ccccc1OC)N1CCSCC1` (stereo not drawn), the figure is 9.6%; as for `CCC1=C/C(=C\c2ccc3c(c2)OCO3)C(=O)S1`, 21.2%; as for `O=C1NC(c2ccncc2)Nc2sc3c(c21)CCCC3` (stereo not drawn), 8%. As for `CC(=O)N1CCN(c2ccc(NCc3ccc(C(C)C)cc3)cc2)CC1`, the figure is -0.9%. Under `Cc1ccccc1CSCC(=O)NC(=O)NC(C)(C)C` stands -1.2%. Take `COc1cc(Cl)c(C)cc1NC(=O)CSc1nnc(-c2ccco2)n1CC(C)C`: the inhibition is 14.8%.

Regarding `CCOC(=O)Cc1csc(NC(=O)CN(C)S(=O)(=O)c2ccc3c(c2)CCC(=O)N3)n1`, the inhibition was 0.2%.

Take `CCC(=O)Nc1ccccc1C(=O)N1CCN(Cc2ccccc2)CC1`: the inhibition was 9.5%. As for `CCCC(=O)Nc1nnc(CC(=O)OCC)s1`, the figure is 9.9%; as for `Cc1c(C(=O)N2CC(C)OC(C)C2)sc2nc(-c3ccccc3)cn12` (stereo not drawn), -1.4%; as for `COC(=O)c1ccccc1NC(=O)c1ccccc1NS(C)(=O)=O`, 14.9%. Turning to `O=C(Cc1c(F)cccc1Cl)N1CCN(C(=O)c2ccco2)CC1`, the inhibition was 10.7%. For `CC(=O)Nc1ccc(S(=O)(=O)N2CCCC2C(=O)O)cc1` (stereo not drawn), the inhibition was 6.9%. As for `COC(=O)NC1(C(F)(F)F)NC(=O)N(C2CCCCC2)C1=O` (stereo not drawn), the figure is 9.8%; as for `Cc1ccsc1C(=O)OCC(=O)c1cc(C)n(CC2CCCO2)c1C` (stereo not drawn), 55.2% (active); as for `Cc1ccsc1C(=O)OCC(=O)c1cc2ccccc2o1`, 3.8%. Under `O=S(=O)(/C=C/c1ccccc1)NCCc1ccccn1` stands 3.3%. As for `Cc1cc(Cl)c(S(=O)(=O)NCCC(=O)O)cc1OCC(N)=O`, the figure is 1.4%.

Consider `CCN(CC)S(=O)(=O)c1ccc2nc(COC(=O)c3n[nH]c4ccccc34)[nH]c2c1`, for which the inhibition is 12.4%. As for `COCc1[nH]nc2c1C(C1C=CCCC1)C(C#N)=C(N)O2` (stereo not drawn), the figure is -9.1%; as for `COc1ccc2c(Cl)c(-c3nnco3)sc2c1`, 26.5%. With `CC(=O)OC(C(=O)NCCc1ccccc1)c1cccnc1` (stereo not drawn), the inhibition was 15.3%.
